According to ChEMBL document CHEMBL3627690, “Scaffold-Hopping and Structure-Based Discovery of Potent, Selective, And Brain Penetrant N-(1H-Pyrazol-3-yl)pyridin-2-amine Inhibitors of Dual Leucine Zipper Kinase (DLK, MAP3K12)” (J Med Chem, 2015):
The source made the active and inactive calls. No cut-off for these calls is given here.

Legend:
[1] = molecular target: Ribosomal protein S6 kinase alpha-3 (Homo sapiens) (UniProt P51812); experiment: Inhibition of Rsk2 (unknown origin) at 1 uM by FRET method
Procedure, shortened: (§1)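 Single-point screen at 1 uM against a panel of 58 representative kinases. Readout was labeled-peptide phosphorylation by FRET (Z′-LYTE), using the vendor's protocols.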

[2] = molecular target: High affinity nerve growth factor receptor (Homo sapiens, UniProt P04629); experiment: Inhibition of TrkA (unknown origin) at 1 uM by FRET method; procedure, shortened: as §1
[3] = tested on: human MDR1; experiment: Efflux ratio of permeability across basolateral to apical over apical to basolateral side in MDCK cells transfected with human MDR1 at 5 uM by LC-MS/MS analysis; settings: dog
[4] = molecular target: Serine/threonine-protein kinase pim-1 (Homo sapiens) (UniProt P11309); experiment: Inhibition of PIM1 (unknown origin) at 1 uM by FRET method; procedure, shortened: as §1
[5] = tested on: HEK293; experiment: Effect on total JNK protein level in HEK293 cells transfected with Flag DLK (unknown origin) at 0.1 to 10 uM incubated for 5 hrs by Western blot analysis; settings: human, hek293, 5 h
[6] = molecular target: Proto-oncogene tyrosine-protein kinase Src (Homo sapiens, UniProt P12931); experiment: Inhibition of Src (unknown origin) by FRET method
Procedure, shortened: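 Biochemical IC50 determination from a 10-point dose-response in an enzymatic Z′-LYTE assay. Labeled-peptide phosphorylation was read by FRET under the vendor's protocols.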

[7] = molecular target: RAC-alpha serine/threonine-protein kinase (Homo sapiens) (UniProt P31749); experiment: Inhibition of AKT1 (unknown origin) at 1 uM by FRET method
Procedure, shortened: (§2)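 SelectScreen panel of 58 kinases, each tested at a single 1 µM compound concentration. Read-out was Z′-LYTE FRET of labeled peptide phosphorylation, run by the vendor's protocols, reported as percent inhibition.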

[8] = molecular target: Epidermal growth factor receptor (Homo sapiens) (UniProt P00533); experiment: Inhibition of EGFR (unknown origin) at 1 uM by FRET method; procedure, shortened: as §2
[9] = molecular target: Tyrosine-protein kinase JAK3 (Homo sapiens) (UniProt P52333); experiment: Inhibition of JAK3 (unknown origin) at 1 uM by FRET method; procedure, shortened: as §2
[10] = molecular target: Phosphorylase b kinase gamma catalytic chain, liver/testis isoform (Homo sapiens) (UniProt P15735); experiment: Inhibition of PhKgamma2 (unknown origin) at 1 uM by FRET method; procedure, shortened: as §1
[11] = molecular target: Ribosomal protein S6 kinase beta-1 (Homo sapiens) (UniProt P23443); experiment: Inhibition of p70S6K (unknown origin) at 1 uM by FRET method; procedure, shortened: as §1
[12] = molecular target: T1, Mitogen-activated protein kinase kinase kinase 12 (Homo sapiens) (UniProt Q12852); experiment: Inhibition of Flag DLK (unknown origin) transfected in HEK293 cells assessed as reduction of phosphorylation of MKK7 at 0.1 to 10 uM incubated for 5 hrs measured by Western blot analysis; assay type: cell-based
T1 sequence (whole entry): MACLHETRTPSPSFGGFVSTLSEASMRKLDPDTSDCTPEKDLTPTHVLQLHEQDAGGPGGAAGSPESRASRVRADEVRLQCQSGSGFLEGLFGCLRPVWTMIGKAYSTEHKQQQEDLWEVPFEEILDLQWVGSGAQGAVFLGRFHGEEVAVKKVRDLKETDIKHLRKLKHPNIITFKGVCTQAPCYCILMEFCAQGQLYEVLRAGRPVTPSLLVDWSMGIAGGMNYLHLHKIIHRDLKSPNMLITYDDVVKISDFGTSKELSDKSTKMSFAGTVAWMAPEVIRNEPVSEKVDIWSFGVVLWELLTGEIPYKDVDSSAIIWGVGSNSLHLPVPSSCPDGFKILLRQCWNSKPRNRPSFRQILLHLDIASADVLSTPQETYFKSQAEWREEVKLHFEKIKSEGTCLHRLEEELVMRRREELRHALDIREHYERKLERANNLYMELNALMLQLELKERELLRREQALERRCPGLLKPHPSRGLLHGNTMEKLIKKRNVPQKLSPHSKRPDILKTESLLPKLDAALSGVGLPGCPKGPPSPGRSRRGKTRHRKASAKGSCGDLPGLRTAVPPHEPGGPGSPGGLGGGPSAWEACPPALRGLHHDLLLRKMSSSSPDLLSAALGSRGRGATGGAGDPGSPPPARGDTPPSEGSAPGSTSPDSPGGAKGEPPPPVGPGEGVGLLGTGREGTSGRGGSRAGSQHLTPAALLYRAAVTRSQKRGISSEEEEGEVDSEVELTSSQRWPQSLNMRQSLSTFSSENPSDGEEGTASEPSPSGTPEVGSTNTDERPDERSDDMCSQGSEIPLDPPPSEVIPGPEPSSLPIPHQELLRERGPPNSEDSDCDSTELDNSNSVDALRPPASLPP
Procedure, shortened: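 HEK293 cells were transfected with Flag-tagged DLK, with kinase-dead DLK K152A as comparator, 24 h before compound addition. Cells were then exposed to compound for 5 h. Phospho-MKK4, phospho-MKK7, phospho-JNK and phospho-c-Jun were probed.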

[13] = molecular target: Receptor tyrosine-protein kinase erbB-2 (Homo sapiens) (UniProt P04626); experiment: Inhibition of ErbB2 (unknown origin) at 1 uM by FRET method; procedure, shortened: as §2
[14] = molecular target: Tyrosine-protein kinase Lck (Homo sapiens) (UniProt P06239); experiment: Inhibition of Lck (unknown origin) at 1 uM by FRET method; procedure, shortened: as §2
[15] = molecular target: Tyrosine-protein kinase ABL1 (Homo sapiens) (UniProt P00519); experiment: Inhibition of Abl (unknown origin) at 1 uM by FRET method; procedure, shortened: as §2
[16] = Tmax in mouse at 50 mg/kg, po; assay type: ADME, organism-based; settings: in vivo
Procedure, shortened: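 Mice were dosed orally at 50 mg/kg as a methylcellulose suspension. Exposure was sampled over 0–6 h, and free brain concentration was determined at 6 h.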

[17] = molecular target: Serine/threonine-protein kinase mTOR (Homo sapiens) (UniProt P42345); experiment: Inhibition of mTOR (unknown origin) at 1 uM by FRET method; procedure, shortened: as §1
[18] = molecular target: Serine/threonine-protein kinase MARK2 (Homo sapiens) (UniProt Q7KZI7); experiment: Inhibition of MARK2 (unknown origin) at 1 uM by FRET method; procedure, shortened: as §2
[19] = molecular target: c-Jun N-terminal kinase, JNK (Homo sapiens) (UniProt P45983+P53779+P45984); experiment: Inhibition of Myc CA-JNK (unknown origin) transfected in HEK293 cells assessed as reduction of phosphorylation of c-Jun at 10 uM incubated for 5 hrs measured by Western blot analysis; assay type: cell-based
Procedure, shortened: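 HEK293 cells were transfected with constitutively active JNK 24 h before compound treatment. Cells were then exposed to compound for 5 h.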

[20] = molecular target: T2, Mitogen-activated protein kinase 8 (Homo sapiens, UniProt P45983); experiment: Inhibition of JNK1 (unknown origin) by FRET method
Procedure, shortened: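 JNK1, JNK2 and JNK3 IC50 values came from a 10-point dose–response enzymatic assay.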

[21] = molecular target: T2, Mitogen-activated protein kinase 8; experiment: Inhibition of JNK1alpha1(unknown origin) at 1 uM by FRET method; procedure, shortened: as §2
[22] = molecular target: TAK1/TAB1 (Homo sapiens) (UniProt Q15750+O43318); experiment: Inhibition of TAK1-TAB1 (unknown origin) at 1 uM by FRET method; assay type: protein-complex assay; procedure, shortened: as §1

T2 sequence (P45983 whole entry): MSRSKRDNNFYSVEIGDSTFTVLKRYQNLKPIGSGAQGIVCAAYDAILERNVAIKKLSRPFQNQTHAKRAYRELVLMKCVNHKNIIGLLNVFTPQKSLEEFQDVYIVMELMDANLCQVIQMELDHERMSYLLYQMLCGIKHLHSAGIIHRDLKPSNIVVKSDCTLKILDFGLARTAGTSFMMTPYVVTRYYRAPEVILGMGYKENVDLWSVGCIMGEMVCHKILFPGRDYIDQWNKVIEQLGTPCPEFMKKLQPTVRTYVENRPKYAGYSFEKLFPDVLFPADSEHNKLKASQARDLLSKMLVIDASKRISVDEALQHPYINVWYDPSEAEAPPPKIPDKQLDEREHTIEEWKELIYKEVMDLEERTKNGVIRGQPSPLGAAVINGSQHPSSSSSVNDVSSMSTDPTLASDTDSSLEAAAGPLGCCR
Tyrosine-protein kinase ABL1 (Homo sapiens), sequence (P00519 whole entry): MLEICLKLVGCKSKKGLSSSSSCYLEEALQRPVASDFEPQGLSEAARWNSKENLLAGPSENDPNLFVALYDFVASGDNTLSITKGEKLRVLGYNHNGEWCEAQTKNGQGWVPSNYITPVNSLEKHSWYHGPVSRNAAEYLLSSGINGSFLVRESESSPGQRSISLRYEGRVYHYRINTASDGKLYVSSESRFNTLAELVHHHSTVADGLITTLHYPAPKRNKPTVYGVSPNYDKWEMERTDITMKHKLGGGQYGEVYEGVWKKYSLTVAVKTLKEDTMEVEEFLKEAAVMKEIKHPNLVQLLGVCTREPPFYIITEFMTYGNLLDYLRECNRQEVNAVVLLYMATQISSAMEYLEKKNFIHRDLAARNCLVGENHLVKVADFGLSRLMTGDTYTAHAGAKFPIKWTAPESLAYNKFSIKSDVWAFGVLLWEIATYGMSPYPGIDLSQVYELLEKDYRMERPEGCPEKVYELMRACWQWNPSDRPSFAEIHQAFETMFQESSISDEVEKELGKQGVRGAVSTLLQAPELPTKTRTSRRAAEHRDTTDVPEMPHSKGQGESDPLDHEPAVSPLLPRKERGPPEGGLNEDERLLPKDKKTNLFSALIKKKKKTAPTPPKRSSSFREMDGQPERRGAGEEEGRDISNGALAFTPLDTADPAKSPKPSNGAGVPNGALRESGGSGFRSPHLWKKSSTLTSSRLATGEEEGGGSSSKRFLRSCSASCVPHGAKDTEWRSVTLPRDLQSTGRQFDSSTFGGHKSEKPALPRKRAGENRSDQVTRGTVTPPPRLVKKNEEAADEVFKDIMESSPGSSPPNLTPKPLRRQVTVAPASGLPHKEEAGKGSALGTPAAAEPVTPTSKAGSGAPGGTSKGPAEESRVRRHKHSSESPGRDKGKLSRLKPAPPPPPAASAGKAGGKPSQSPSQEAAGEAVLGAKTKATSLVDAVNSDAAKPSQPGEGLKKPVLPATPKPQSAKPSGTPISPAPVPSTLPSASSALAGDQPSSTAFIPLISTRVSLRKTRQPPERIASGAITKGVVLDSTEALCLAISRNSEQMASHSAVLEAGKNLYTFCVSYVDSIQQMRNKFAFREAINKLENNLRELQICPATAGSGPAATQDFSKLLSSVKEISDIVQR
Serine/threonine-protein kinase pim-1 (Homo sapiens), sequence (P11309 whole entry, looked up): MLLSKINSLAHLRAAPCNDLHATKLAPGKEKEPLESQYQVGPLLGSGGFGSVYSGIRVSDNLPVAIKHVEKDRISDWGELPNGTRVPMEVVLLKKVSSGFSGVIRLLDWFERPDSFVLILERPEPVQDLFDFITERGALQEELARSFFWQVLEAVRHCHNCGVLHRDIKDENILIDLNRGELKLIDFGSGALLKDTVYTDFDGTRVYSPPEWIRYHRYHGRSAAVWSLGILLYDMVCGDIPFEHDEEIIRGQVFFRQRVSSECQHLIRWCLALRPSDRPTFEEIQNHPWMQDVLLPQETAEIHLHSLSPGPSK
Proto-oncogene tyrosine-protein kinase Src, sequence (P12931 2-536 limits assumed): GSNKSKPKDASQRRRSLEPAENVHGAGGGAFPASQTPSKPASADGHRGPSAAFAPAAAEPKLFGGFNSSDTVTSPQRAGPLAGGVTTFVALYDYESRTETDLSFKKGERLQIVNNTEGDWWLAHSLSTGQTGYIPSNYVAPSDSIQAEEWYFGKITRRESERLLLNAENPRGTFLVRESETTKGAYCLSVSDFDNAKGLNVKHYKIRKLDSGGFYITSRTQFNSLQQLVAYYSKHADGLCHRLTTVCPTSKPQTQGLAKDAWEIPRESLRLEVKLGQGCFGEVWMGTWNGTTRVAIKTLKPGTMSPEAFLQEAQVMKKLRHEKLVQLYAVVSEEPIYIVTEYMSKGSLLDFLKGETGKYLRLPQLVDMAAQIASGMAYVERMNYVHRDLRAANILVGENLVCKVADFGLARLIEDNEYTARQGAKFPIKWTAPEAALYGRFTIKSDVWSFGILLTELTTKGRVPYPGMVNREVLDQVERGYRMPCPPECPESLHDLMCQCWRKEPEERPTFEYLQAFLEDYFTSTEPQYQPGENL
Ribosomal protein S6 kinase alpha-3 (Homo sapiens), sequence (P51812 whole entry): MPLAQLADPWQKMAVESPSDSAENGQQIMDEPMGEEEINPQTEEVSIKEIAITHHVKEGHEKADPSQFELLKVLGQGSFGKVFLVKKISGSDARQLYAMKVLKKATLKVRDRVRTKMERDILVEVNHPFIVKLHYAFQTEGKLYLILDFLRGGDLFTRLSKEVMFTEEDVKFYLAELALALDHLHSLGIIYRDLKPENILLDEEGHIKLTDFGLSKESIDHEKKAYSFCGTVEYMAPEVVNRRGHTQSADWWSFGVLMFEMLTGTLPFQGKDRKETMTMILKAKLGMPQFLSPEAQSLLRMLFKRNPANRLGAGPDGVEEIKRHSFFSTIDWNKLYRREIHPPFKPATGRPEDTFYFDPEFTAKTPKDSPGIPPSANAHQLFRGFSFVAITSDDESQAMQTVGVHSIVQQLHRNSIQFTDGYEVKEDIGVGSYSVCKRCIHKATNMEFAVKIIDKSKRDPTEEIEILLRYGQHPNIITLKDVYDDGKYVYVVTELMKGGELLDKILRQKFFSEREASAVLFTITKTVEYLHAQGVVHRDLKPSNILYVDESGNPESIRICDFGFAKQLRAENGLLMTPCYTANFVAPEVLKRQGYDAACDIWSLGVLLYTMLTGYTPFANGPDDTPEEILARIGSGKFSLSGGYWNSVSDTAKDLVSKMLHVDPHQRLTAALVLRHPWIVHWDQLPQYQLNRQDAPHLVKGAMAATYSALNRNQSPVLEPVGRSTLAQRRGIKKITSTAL
Phosphorylase b kinase gamma catalytic chain, liver/testis isoform (Homo sapiens), sequence (P15735 whole entry, canonical isoform): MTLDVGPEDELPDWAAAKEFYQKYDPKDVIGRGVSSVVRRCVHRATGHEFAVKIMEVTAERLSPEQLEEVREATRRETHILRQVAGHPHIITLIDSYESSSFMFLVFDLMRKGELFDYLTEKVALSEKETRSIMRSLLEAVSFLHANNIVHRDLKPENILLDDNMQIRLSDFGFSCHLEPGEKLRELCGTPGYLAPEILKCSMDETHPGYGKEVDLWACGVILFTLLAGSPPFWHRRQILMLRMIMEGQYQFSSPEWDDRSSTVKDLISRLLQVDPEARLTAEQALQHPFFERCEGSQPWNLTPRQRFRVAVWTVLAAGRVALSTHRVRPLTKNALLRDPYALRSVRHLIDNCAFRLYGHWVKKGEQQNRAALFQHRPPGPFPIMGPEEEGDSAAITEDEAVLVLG
Ribosomal protein S6 kinase beta-1 (Homo sapiens), sequence (P23443 whole entry, looked up): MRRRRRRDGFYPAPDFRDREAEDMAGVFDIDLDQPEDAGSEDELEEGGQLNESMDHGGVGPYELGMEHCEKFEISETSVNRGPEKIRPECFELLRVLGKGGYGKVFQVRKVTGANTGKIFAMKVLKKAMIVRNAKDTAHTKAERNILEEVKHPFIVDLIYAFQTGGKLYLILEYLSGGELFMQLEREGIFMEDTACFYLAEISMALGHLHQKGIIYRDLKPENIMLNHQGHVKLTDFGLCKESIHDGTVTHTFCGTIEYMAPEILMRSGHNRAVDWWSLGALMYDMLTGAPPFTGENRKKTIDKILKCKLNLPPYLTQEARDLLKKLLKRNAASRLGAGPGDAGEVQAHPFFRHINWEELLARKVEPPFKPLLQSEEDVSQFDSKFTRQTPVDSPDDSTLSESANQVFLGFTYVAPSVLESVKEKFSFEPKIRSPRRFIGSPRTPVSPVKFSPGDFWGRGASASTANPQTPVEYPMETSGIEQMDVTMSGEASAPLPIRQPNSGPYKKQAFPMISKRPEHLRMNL
Serine/threonine-protein kinase MARK2 (Homo sapiens), sequence (Q7KZI7 whole entry): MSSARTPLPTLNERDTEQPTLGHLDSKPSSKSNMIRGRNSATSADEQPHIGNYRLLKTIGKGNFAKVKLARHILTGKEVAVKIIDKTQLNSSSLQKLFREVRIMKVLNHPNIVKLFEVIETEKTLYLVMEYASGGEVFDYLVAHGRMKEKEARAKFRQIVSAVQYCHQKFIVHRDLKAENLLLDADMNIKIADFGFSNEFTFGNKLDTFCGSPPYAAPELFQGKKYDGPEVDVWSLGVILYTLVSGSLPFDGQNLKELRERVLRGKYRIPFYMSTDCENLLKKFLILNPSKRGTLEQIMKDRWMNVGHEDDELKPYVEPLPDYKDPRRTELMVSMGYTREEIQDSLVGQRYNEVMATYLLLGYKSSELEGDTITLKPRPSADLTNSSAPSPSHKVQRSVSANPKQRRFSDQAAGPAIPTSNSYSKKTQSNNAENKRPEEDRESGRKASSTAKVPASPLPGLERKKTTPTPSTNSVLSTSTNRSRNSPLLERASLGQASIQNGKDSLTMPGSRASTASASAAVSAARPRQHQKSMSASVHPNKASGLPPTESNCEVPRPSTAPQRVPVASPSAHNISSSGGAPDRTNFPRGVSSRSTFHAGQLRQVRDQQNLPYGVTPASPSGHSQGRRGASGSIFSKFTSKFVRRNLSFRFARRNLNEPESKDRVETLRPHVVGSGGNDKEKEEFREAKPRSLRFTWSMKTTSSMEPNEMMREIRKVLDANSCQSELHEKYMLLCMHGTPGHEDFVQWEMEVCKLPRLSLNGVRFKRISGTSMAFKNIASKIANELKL

N#Cc1ccnc(Nc2cc(C3CCN(C4COC4)CC3)n(C3CCCC3)n2)c1
inhibition [1]: 5.7%
inhibition [2]: 63.3%
efflux ratio at 5 µM [3]: 1.4
inhibition [4]: 6.6%
Activity [5]: Non-toxic
IC50 [6]: 1010 nM
inhibition [7]: -3.6%
inhibition [8]: 2.1%
inhibition [9]: 12.5%
inhibition [10]: -1.9%
inhibition [11]: 0.8%
inhibition [12]: Active
inhibition [13]: 1%
inhibition [14]: 37.5%
inhibition [15]: 8.4%
Tmax [16]: 15 min
inhibition [17]: 9.2%
inhibition [18]: 3%
inhibition [19]: inactive
IC50 [20]: 1040 nM
inhibition [21]: 4.5%
inhibition [22]: 13.6%
